Results from ChEMBL document CHEMBL5236607, “Membrane-Active Cyclic Amphiphilic Peptides: Broad-Spectrum Antibacterial Activity Alone and in Combination with Antibiotics” (J Med Chem, 2022).
Peptide text beside a SMILES is read from it.

Experiments:
[1] = Therapeutic index, ratio of HC50 for human RBC to MIC for methicillin resistant Staphylococcus aureus ATCC BAA-1556
Summary of the method: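 Human RBCs washed in PBS pH 7.4 and mixed 1:1 with two-fold peptide dilutions (4% v/v suspension), 2 h at 37 °C. Hemoglobin in supernatant read at 567 nm against PBS (0%) and 1% Triton X-100 (100%). HC50 is the concentration giving 50% hemolysis. Index is HC50 divided by MIC against MRSA.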

Staphylococcus aureus [2] = test: Synergistic antibacterial activity against methicillin resistant Staphylococcus aureus ATCC BAA-1556 incubated for 24 hrs in presence of tetracycline by checkerboard assay; type: functional
Summary of the method: (§1)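 Checkerboard assay. Inoculum from an LB overnight culture at 0.5 McFarland, diluted 1/150 in MH media. […] Incubated 37 °C for 24 h. FICI = MIC combination/MIC alone summed over both agents. Triplicate.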

Staphylococcus aureus [3] = test: Synergistic antibacterial activity against methicillin resistant Staphylococcus aureus ATCC BAA-1556 incubated for 24 hrs in presence of tobramycin by checkerboard assay; type: functional; summary of the method: as §1
Staphylococcus aureus [4] = test: Synergistic antibacterial activity against methicillin resistant Staphylococcus aureus ATCC BAA-1556 incubated for 24 hrs in presence of clindamycin by checkerboard assay; type: functional; summary of the method: as §1
Pseudomonas aeruginosa [5] = test: Synergistic antibacterial activity against Pseudomonas aeruginosa ATCC […] incubated for 24 hrs in presence of meropenem by checkerboard assay; type: functional
Staphylococcus aureus [6] = test: Synergistic antibacterial activity against methicillin resistant Staphylococcus aureus ATCC BAA-1556 incubated for 24 hrs in presence of vancomycin by checkerboard assay; type: functional; summary of the method: as §1
Staphylococcus aureus [7] = test: Synergistic antibacterial activity against methicillin resistant Staphylococcus aureus ATCC BAA-1556 assessed as fractional inhibitory concentration index incubated for 24 hrs in presence of tetracycline by checkerboard assay; type: functional; summary of the method: as §1
Pseudomonas aeruginosa [8] = test: Synergistic antibacterial activity against Pseudomonas aeruginosa ATCC […] assessed as fractional inhibitory concentration index incubated for 24 hrs in presence of tetracycline by checkerboard assay; type: functional
Staphylococcus aureus [9] = test: Synergistic antibacterial activity against methicillin resistant Staphylococcus aureus ATCC BAA-1556 assessed as fractional inhibitory concentration index incubated for 24 hrs in presence of clindamycin by checkerboard assay; type: functional; summary of the method: as §1
Pseudomonas aeruginosa [10] = test: Synergistic antibacterial activity against Pseudomonas aeruginosa ATCC […] assessed as fractional inhibitory concentration index incubated for 24 hrs in presence of clindamycin by checkerboard assay; type: functional; summary of the method: as §1
Escherichia coli [11] = test: Synergistic antibacterial activity against Escherichia coli ATCC 25922 fractional inhibitory concentration index incubated for 24 hrs in presence of kanamycin by checkerboard assay; type: functional
Summary of the method: (§2)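 Checkerboard assay in MH broth. Inoculum from an LB overnight culture set to 0.5 McFarland and diluted 1/150. […] Each agent was also titrated alone. Incubation 24 h at 37 °C. FIC = combination MIC/individual MIC; FICI = sum of the FICs. Triplicate.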

Pseudomonas aeruginosa [12] = test: Synergistic antibacterial activity against Pseudomonas aeruginosa ATCC […] fractional inhibitory concentration index incubated for 24 hrs in presence of levofloxacin by checkerboard assay; type: functional
Staphylococcus aureus [13] = test: Synergistic antibacterial activity against methicillin resistant Staphylococcus aureus ATCC BAA-1556 fractional inhibitory concentration index incubated for 24 hrs in presence of Ciprofloxacin by checkerboard assay; type: functional; summary of the method: as §1
Pseudomonas aeruginosa [14] = test: Synergistic antibacterial activity against Pseudomonas aeruginosa ATCC […] fractional inhibitory concentration index incubated for 24 hrs in presence of Ciprofloxacin by checkerboard assay; type: functional
Klebsiella pneumoniae [15] = test: Synergistic antibacterial activity against Klebsiella pneumoniae ATCC BAA-1705 fractional inhibitory concentration index incubated for 24 hrs in presence of Ciprofloxacin by checkerboard assay; type: functional; summary of the method: as §2
Klebsiella pneumoniae [16] = test: Synergistic antibacterial activity against Klebsiella pneumoniae ATCC BAA-1705 fractional inhibitory concentration index incubated for 24 hrs in presence of polymyxin B by checkerboard assay; type: functional
Pseudomonas aeruginosa [17] = test: Synergistic antibacterial activity against Pseudomonas aeruginosa ATCC […] fractional inhibitory concentration index incubated for 24 hrs in presence of metronidazole by checkerboard assay; type: functional
Escherichia coli [18] = test: Synergistic antibacterial activity against Escherichia coli ATCC 25922 fractional inhibitory concentration index incubated for 24 hrs in presence of vancomycin by checkerboard assay; type: functional; summary of the method: as §1
Klebsiella pneumoniae [19] = test: Synergistic antibacterial activity against Klebsiella pneumoniae ATCC BAA-1705 assessed as fractional inhibitory concentration incubated for 24 hrs in presence of tobramycin by checkerboard assay; type: functional; summary of the method: as §2
Pseudomonas aeruginosa [20] = test: Synergistic antibacterial activity against Pseudomonas aeruginosa ATCC […] assessed as fractional inhibitory concentration incubated for 24 hrs in presence of clindamycin by checkerboard assay; type: functional
Escherichia coli [21] = test: Synergistic antibacterial activity against Escherichia coli ATCC 25922 assessed as fractional inhibitory concentration incubated for 24 hrs in presence of clindamycin by checkerboard assay; type: functional; summary of the method: as §2
Klebsiella pneumoniae [22] = test: Synergistic antibacterial activity against Klebsiella pneumoniae ATCC BAA-1705 fractional inhibitory concentration incubated for 24 hrs in presence of clindamycin by checkerboard assay; type: functional; summary of the method: as §2
Pseudomonas aeruginosa [23] = test: Synergistic antibacterial activity against Pseudomonas aeruginosa ATCC […] fractional inhibitory concentration incubated for 24 hrs in presence of kanamycin by checkerboard assay; type: functional; summary of the method: as §1
Klebsiella pneumoniae [24] = test: Synergistic antibacterial activity against Klebsiella pneumoniae ATCC BAA-1705 fractional inhibitory concentration incubated for 24 hrs in presence of kanamycin by checkerboard assay; type: functional; summary of the method: as §2
Escherichia coli [25] = test: Synergistic antibacterial activity against Escherichia coli ATCC 25922 fractional inhibitory concentration incubated for 24 hrs in presence of levofloxacin by checkerboard assay; type: functional; summary of the method: as §2
Pseudomonas aeruginosa [26] = test: Synergistic antibacterial activity against Pseudomonas aeruginosa ATCC […] fractional inhibitory concentration incubated for 24 hrs in presence of Ciprofloxacin by checkerboard assay; type: functional
Klebsiella pneumoniae [27] = test: Synergistic antibacterial activity against Klebsiella pneumoniae ATCC BAA-1705 fractional inhibitory concentration incubated for 24 hrs in presence of Ciprofloxacin by checkerboard assay; type: functional; summary of the method: as §2
Escherichia coli [28] = test: Synergistic antibacterial activity against Escherichia coli ATCC 25922 fractional inhibitory concentration incubated for 24 hrs in presence of polymyxin B by checkerboard assay; type: functional; summary of the method: as §2
Staphylococcus aureus [29] = test: Synergistic antibacterial activity against methicillin resistant Staphylococcus aureus ATCC BAA-1556 fractional inhibitory concentration incubated for 24 hrs in presence of vancomycin by checkerboard assay; type: functional; summary of the method: as §1
Pseudomonas aeruginosa [30] = test: Synergistic antibacterial activity against Pseudomonas aeruginosa ATCC […] fractional inhibitory concentration incubated for 24 hrs in presence of vancomycin by checkerboard assay; type: functional
Pseudomonas aeruginosa [31] = test: Synergistic antibacterial activity against Pseudomonas aeruginosa ATCC […] fractional inhibitory concentration incubated for 24 hrs in presence of daptomycin by checkerboard assay; type: functional
Klebsiella pneumoniae [32] = test: Synergistic antibacterial activity against Klebsiella pneumoniae ATCC BAA-1705 fractional inhibitory concentration incubated for 24 hrs in presence of daptomycin by checkerboard assay; type: functional; summary of the method: as §2
[33] = Membrano-lytic effect in mammalian membrane mimic DOPC/cholesterol (10:1) large unilamellar vesicles assessed as calcein leakage measured at 5 to 50 microg/ml measured after 100 mins by multimode microplate reader assay; type: cell membranes; conditions: dose 5-50 µg/ml
Summary of the method: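 Calcein (70 mM) loaded into extruded 100 nm LUVs: DOPC:DOPG 7:3 (w/w) as the bacterial mimic, DOPC/cholesterol 10:1 (w/w) as the mammalian mimic. Free dye removed by gel filtration. Liposomes at 40 μM final lipid in PBS mixed 1:1 with peptide (5–50 μg/mL). Fluorescence (ex 490/em 520 nm) read every 10 min for 100 min; Triton X-100 defines 100% release. Triplicate.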

N=C(N)NCCC[C@@H]1NC(=O)[C@H](CCCNC(=N)N)NC(=O)[C@H](CCCNC(=N)N)NC(=O)[C@H](Cc2c[nH]c3ccccc23)NC(=O)[C@H](Cc2c[nH]c3ccccc23)NC(=O)[C@H](Cc2c[nH]c3ccccc23)NC(=O)[C@H](Cc2c[nH]c3ccccc23)NC(=O)[C@H](CCCNC(=N)N)NC(=O)[C@H](CCCNC(=N)N)NC1=O
TI [1]: 85
MIC (Staphylococcus aureus [2]): 0.0625 µg/mL
MIC (Staphylococcus aureus [3]): 0.125 µg/mL
MIC (Staphylococcus aureus [4]): 0.0312 µg/mL
MIC (Pseudomonas aeruginosa [5]): 0.125 µg/mL
MIC (Staphylococcus aureus [6]): 0.5 µg/mL
fractional inhibitory concentration index (FICI) (Staphylococcus aureus [7]): 0.5
fractional inhibitory concentration index (FICI) (Pseudomonas aeruginosa [8]): 0.375
fractional inhibitory concentration index (FICI) (Staphylococcus aureus [9]): 0.499
fractional inhibitory concentration index (FICI) (Pseudomonas aeruginosa [10]): 0.266
fractional inhibitory concentration index (FICI) (Escherichia coli [11]): 0.5
fractional inhibitory concentration index (FICI) (Pseudomonas aeruginosa [12]): 0.375
fractional inhibitory concentration index (FICI) (Staphylococcus aureus [13]): 0.625
fractional inhibitory concentration index (FICI) (Pseudomonas aeruginosa [14]): 0.5
fractional inhibitory concentration index (FICI) (Klebsiella pneumoniae [15]): 0.313
fractional inhibitory concentration index (FICI) (Klebsiella pneumoniae [16]): 0.375
fractional inhibitory concentration index (FICI) (Pseudomonas aeruginosa [17]): 0.5
fractional inhibitory concentration index (FICI) (Escherichia coli [18]): 0.531
FIC (Klebsiella pneumoniae [19]): 0.125
FIC (Pseudomonas aeruginosa [20]): 0.016
FIC (Escherichia coli [21]): 0.063
FIC (Klebsiella pneumoniae [22]): 0.0039
FIC (Pseudomonas aeruginosa [23]): 0.0313
FIC (Klebsiella pneumoniae [24]): 0.125
FIC (Escherichia coli [25]): 0.125
FIC (Pseudomonas aeruginosa [26]): 0.25
FIC (Klebsiella pneumoniae [27]): 0.0625
FIC (Escherichia coli [28]): 0.125
FIC (Staphylococcus aureus [29]): 0.5
FIC (Pseudomonas aeruginosa [30]): 0.063
FIC (Pseudomonas aeruginosa [31]): 0.063
FIC (Klebsiella pneumoniae [32]): 0.0156
Activity [33]: 13%

N=C(N)NCCC[C@@H]1NC(=O)[C@H](CCCNC(=N)N)NC(=O)[C@H](CCCNC(=N)N)NC(=O)[C@H](CCCNC(=N)N)NC(=O)[C@H](Cc2c[nH]c3ccccc23)NC(=O)[C@H](Cc2c[nH]c3ccccc23)NC(=O)[C@H](Cc2c[nH]c3ccccc23)NC(=O)[C@H](Cc2c[nH]c3ccccc23)NC(=O)[C@H](CCCNC(=N)N)NC(=O)[C@H](CCCNC(=N)N)NC1=O (cyclo(RRRRRRWWWW))
TI [1]: 33.1
MIC (Staphylococcus aureus [2]): 0.0625 µg/mL
MIC (Staphylococcus aureus [3]): 0.0625 µg/mL
MIC (Staphylococcus aureus [4]): 0.031 µg/mL
MIC (Pseudomonas aeruginosa [5]): 0.25 µg/mL
MIC (Staphylococcus aureus [6]): 0.25 µg/mL
fractional inhibitory concentration index (FICI) (Staphylococcus aureus [7]): 0.5
fractional inhibitory concentration index (FICI) (Pseudomonas aeruginosa [8]): 0.5
fractional inhibitory concentration index (FICI) (Staphylococcus aureus [9]): 0.498
fractional inhibitory concentration index (FICI) (Pseudomonas aeruginosa [10]): 0.516
fractional inhibitory concentration index (FICI) (Escherichia coli [11]): 0.375
fractional inhibitory concentration index (FICI) (Pseudomonas aeruginosa [12]): 0.375
fractional inhibitory concentration index (FICI) (Staphylococcus aureus [13]): 0.75
fractional inhibitory concentration index (FICI) (Pseudomonas aeruginosa [14]): 0.5
fractional inhibitory concentration index (FICI) (Klebsiella pneumoniae [15]): 0.313
fractional inhibitory concentration index (FICI) (Klebsiella pneumoniae [16]): 0.281
fractional inhibitory concentration index (FICI) (Pseudomonas aeruginosa [17]): 0.375
fractional inhibitory concentration index (FICI) (Escherichia coli [18]): 0.563
FIC (Klebsiella pneumoniae [19]): 0.25
FIC (Pseudomonas aeruginosa [20]): 0.016
FIC (Escherichia coli [21]): 0.063
FIC (Klebsiella pneumoniae [22]): 0.016
FIC (Pseudomonas aeruginosa [23]): 0.0156
FIC (Klebsiella pneumoniae [24]): 0.25
FIC (Escherichia coli [25]): 0.125
FIC (Pseudomonas aeruginosa [26]): 0.25
FIC (Klebsiella pneumoniae [27]): 0.0625
FIC (Escherichia coli [28]): 0.063
FIC (Staphylococcus aureus [29]): 0.25
FIC (Pseudomonas aeruginosa [30]): 0.0313
FIC (Pseudomonas aeruginosa [31]): 0.0156
FIC (Klebsiella pneumoniae [32]): 0.125
